Source: ChEMBL document CHEMBL3808357, “Discovery of N-(3-((1-Isonicotinoylpiperidin-4-yl)oxy)-4-methylphenyl)-3-(trifluoromethyl)benzamide (CHMFL-KIT-110) as a Selective, Potent, and Orally Available Type II c-KIT Kinase Inhibitor for Gastrointestinal Stromal Tumors (GISTs)” (J Med Chem, 2016)

Legend:
[1] = tested on: K562; assay: Antiproliferative activity against BCR-ABL dependent human K562 cells assessed as reduction in cell viability after 72 hrs by celltiter-glo/CCK8 assay; type: functional; conditions: K562, 72 h
In short: (§1)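 Cells were seeded at 1 to 3 × 10⁴ cells/mL with serial compound concentrations and incubated 72 h at 37 °C, 5% CO₂. Viability was read by CellTiter-Glo luminescence or CCK-8 absorbance (450/655 nm). GI50 values are from triplicate testing. GIST-T1 and CHO were grown in DMEM/10% FBS; GIST-882, GIST-48B and MV4-11 in IMDM/10% FBS; other lines in RPMI 1640/10% FBS.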

[2] = Antiproliferative activity against mouse BAF3 cells; type: cell-based
[3] = molecular target: Mast/stem cell growth factor receptor Kit (Homo sapiens) (UniProt P10721); assay: Inhibition of Tel-fused cKIT (unknown origin) transfected in mouse BAF3 cells assessed as decrease in cell proliferation after 72 hrs by celltiter-glo/CCK8 assay; type: cell-based; in short: as §1
Sequence of Mast/stem cell growth factor receptor Kit (Homo sapiens) (P10721 whole entry, the tested form may be a part): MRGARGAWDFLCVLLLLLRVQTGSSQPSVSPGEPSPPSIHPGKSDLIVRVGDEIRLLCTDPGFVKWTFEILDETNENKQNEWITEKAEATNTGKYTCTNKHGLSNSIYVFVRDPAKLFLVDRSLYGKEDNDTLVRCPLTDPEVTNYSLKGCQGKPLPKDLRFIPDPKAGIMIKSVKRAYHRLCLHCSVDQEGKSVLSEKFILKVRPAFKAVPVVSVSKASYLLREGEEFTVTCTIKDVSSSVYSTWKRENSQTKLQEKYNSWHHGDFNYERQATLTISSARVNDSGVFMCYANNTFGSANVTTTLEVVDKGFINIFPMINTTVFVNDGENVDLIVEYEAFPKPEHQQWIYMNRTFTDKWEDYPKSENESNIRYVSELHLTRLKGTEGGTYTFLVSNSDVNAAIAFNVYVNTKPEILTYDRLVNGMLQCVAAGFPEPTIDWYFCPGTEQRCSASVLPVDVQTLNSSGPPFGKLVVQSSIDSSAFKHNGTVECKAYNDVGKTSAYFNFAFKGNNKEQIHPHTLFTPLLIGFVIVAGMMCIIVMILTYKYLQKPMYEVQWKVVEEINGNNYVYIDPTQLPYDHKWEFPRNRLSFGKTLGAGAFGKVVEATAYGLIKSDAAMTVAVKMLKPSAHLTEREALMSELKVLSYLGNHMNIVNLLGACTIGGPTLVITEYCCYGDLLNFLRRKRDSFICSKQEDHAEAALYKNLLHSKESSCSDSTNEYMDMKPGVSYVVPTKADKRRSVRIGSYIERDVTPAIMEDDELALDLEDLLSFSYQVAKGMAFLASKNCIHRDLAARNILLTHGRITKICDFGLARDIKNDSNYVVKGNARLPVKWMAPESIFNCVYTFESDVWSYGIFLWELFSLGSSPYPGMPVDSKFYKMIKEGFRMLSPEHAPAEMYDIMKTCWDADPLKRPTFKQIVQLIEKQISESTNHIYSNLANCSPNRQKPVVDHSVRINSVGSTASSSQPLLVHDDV

[4] = Antiproliferative activity against human BCR-ABL dependent MEG01 cells assessed as reduction in cell viability after 72 hrs by celltiter-glo/CCK8 assay; type: functional; conditions: MEG-01, 72 h
[5] = Antiproliferative activity against cKIT dependent human GISTT1 cells assessed as reduction in cell viability after 72 hrs by celltiter-glo/CCK8 assay; type: functional; conditions: GISTT1, 72 h; in short: as §1
[6] = tested on: MV4-11; assay: Antiproliferative activity against FLT3-ITD dependent human MV4-11 cells assessed as reduction in cell viability after 72 hrs by celltiter-glo/CCK8 assay; type: functional; conditions: MV4-11, 72 h; in short: as §1
[7] = Antiproliferative activity against CHO cells assessed as reduction in cell viability after 72 hrs by celltiter-glo/CCK8 assay; type: cell-based, Cricetulus griseus; conditions: chinese hamster; in short: as §1
[8] = tested on: Mast/stem cell growth factor receptor Kit (Homo sapiens), P10721 [V654A]; assay: Inhibition of Tel-fused cKIT V654A mutant (unknown origin) transfected in mouse BAF3 cells assessed as decrease in cell proliferation after 72 hrs by celltiter-glo/CCK8 assay; type: cell-based
Sequence of Mast/stem cell growth factor receptor Kit (Homo sapiens), P10721 [V654A] (P10721 whole entry V654A, the tested form may be a part): as the sequence (P10721 whole entry, the tested form may be a part) above, with V654A counted along it
In short: (§2)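 Stable BaF3 lines made by retroviral transduction with mutagenized TEL-KIT MSCV vectors, puromycin selection 48 h, then gradual IL-3 withdrawal until IL-3-independent; grown in RPMI 1640 with 10% FBS. Cells at 1 to 3 × 10⁴ cells/mL exposed to a concentration series for 72 h; viability read by CellTiter-Glo luminescence or CCK-8 absorbance (450/655 nm); GI50 from triplicate testing.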

[9] = Antiproliferative activity against FLT3-ITD dependent human MOLM14 cells assessed as reduction in cell viability after 72 hrs by celltiter-glo/CCK8 assay; type: functional; conditions: MOLM-14, 72 h; in short: as §1
[10] = Antiproliferative activity against human GIST48B cells assessed as reduction in cell viability after 72 hrs by celltiter-glo/CCK8 assay; type: functional; in short: as §1
[11] = Antiproliferative activity against human HL60 cells assessed as reduction in cell viability after 72 hrs by celltiter-glo/CCK8 assay; type: functional; conditions: HL-60, 72 h; in short: as §1
[12] = Antiproliferative activity against human Rec1 cells assessed as reduction in cell viability after 72 hrs by celltiter-glo/CCK8 assay; type: functional; conditions: Rec1, 72 h; in short: as §1
[13] = tested on: Mast/stem cell growth factor receptor Kit (Homo sapiens), P10721 [T670I]; assay: Inhibition of Tel-fused cKIT T670I mutant (unknown origin) transfected in mouse BAF3 cells assessed as decrease in cell proliferation after 72 hrs by celltiter-glo/CCK8 assay; type: cell-based; in short: as §2
Sequence of Mast/stem cell growth factor receptor Kit (Homo sapiens), P10721 [T670I] (P10721 whole entry T670I, the tested form may be a part): as the sequence (P10721 whole entry, the tested form may be a part) above, with T670I counted along it

[14] = Antiproliferative activity against human U937 cells assessed as reduction in cell viability after 72 hrs by celltiter-glo/CCK8 assay; type: functional; conditions: U-937, 72 h; in short: as §1
[15] = Antiproliferative activity against BCR-ABL dependent human KU812 cells assessed as reduction in cell viability after 72 hrs by celltiter-glo/CCK8 assay; type: functional; conditions: KU812, 72 h; in short: as §1
[16] = Antiproliferative activity against cKIT dependent human GIST882 cells assessed as reduction in cell viability after 72 hrs by celltiter-glo/CCK8 assay; type: functional; conditions: GIST882, 72 h; in short: as §1
[17] = tested on: Mast/stem cell growth factor receptor Kit (Homo sapiens), P10721 [V559D]; assay: Inhibition of Tel-fused cKIT V559D mutant (unknown origin) transfected in mouse BAF3 cells assessed as decrease in cell proliferation after 72 hrs by celltiter-glo/CCK8 assay; type: cell-based; in short: as §2
Sequence of Mast/stem cell growth factor receptor Kit (Homo sapiens), P10721 [V559D] (P10721 whole entry V559D, the tested form may be a part): as the sequence (P10721 whole entry, the tested form may be a part) above, with V559D counted along it

[18] = tested on: Mast/stem cell growth factor receptor Kit (Homo sapiens), P10721 [V559D,T670I]; assay: Inhibition of Tel-fused cKIT T670I/V559D double mutant (unknown origin) transfected in mouse BAF3 cells assessed as decrease in cell proliferation after 72 hrs by celltiter-glo/CCK8 assay; type: cell-based; in short: as §2
Sequence of Mast/stem cell growth factor receptor Kit (Homo sapiens), P10721 [V559D,T670I] (P10721 whole entry V559D/T670I, the tested form may be a part): as the sequence (P10721 whole entry, the tested form may be a part) above, with V559D, T670I counted along it

[19] = Antiproliferative activity against CHL cells assessed as reduction in cell viability after 72 hrs by celltiter-glo/CCK8 assay; type: cell-based, Cricetulus griseus; conditions: chinese hamster; in short: as §1
[20] = tested on: Mast/stem cell growth factor receptor Kit (Homo sapiens), P10721 [D816V]; assay: Inhibition of Tel-fused cKIT D816V mutant (unknown origin) transfected in mouse BAF3 cells assessed as decrease in cell proliferation after 72 hrs by celltiter-glo/CCK8 assay; type: cell-based; in short: as §2
Sequence of Mast/stem cell growth factor receptor Kit (Homo sapiens), P10721 [D816V] (P10721 whole entry D816V, the tested form may be a part): as the sequence (P10721 whole entry, the tested form may be a part) above, with D816V counted along it

[21] = tested on: Mast/stem cell growth factor receptor Kit (Homo sapiens), P10721 [V559D,V654A]; assay: Inhibition of Tel-fused cKIT V559D/V654A double mutant (unknown origin) transfected in mouse BAF3 cells assessed as decrease in cell proliferation after 72 hrs by celltiter-glo/CCK8 assay; type: cell-based; in short: as §2
Sequence of Mast/stem cell growth factor receptor Kit (Homo sapiens), P10721 [V559D,V654A] (P10721 whole entry V559D/V654A, the tested form may be a part): as the sequence (P10721 whole entry, the tested form may be a part) above, with V559D, V654A counted along it

[22] = tested on: Mast/stem cell growth factor receptor Kit (Homo sapiens), P10721 [N822K]; assay: Inhibition of Tel-fused cKIT N822K mutant (unknown origin) transfected in mouse BAF3 cells assessed as decrease in cell proliferation after 72 hrs by celltiter-glo/CCK8 assay; type: cell-based
Sequence of Mast/stem cell growth factor receptor Kit (Homo sapiens), P10721 [N822K] (P10721 whole entry N822K, the tested form may be a part): as the sequence (P10721 whole entry, the tested form may be a part) above, with N822K counted along it

[23] = molecular target: Mast/stem cell growth factor receptor Kit (Homo sapiens) (UniProt P10721); assay: Inhibition of Tel-fused cKIT L567P mutant (unknown origin) transfected in mouse BAF3 cells assessed as decrease in cell proliferation after 72 hrs by celltiter-glo/CCK8 assay; type: cell-based

GI50 [1] [µM] | GI50 [3] [µM] | Compound | GI50 [2] [µM] | further results
2.32 | 0.031 | Cc1ccc(NC(=O)c2ccc(C)c(C(F)(F)F)c2)cc1OC1CCN(C(=O)c2ccncc2)CC1 | 6.39 | 
> 10 | > 10 | Cc1ccc(NC(=O)c2cccc(C(F)(F)F)n2)cc1OC1CCN(C(=O)c2cccnc2)CC1 | > 10 | 
1.96 | 0.065 | Cc1ccc(NC(=O)c2ccc(C)c(C(F)(F)F)c2)cc1OC1CCN(C(=O)c2ccno2)CC1 | 8.94 | 
1.95 | 0.15 | Cc1ccc(NC(=O)c2cc(Cl)cc(C(F)(F)F)c2)cc1OC1CCN(C(=O)c2ccno2)CC1 | > 10 | 
5.85 | 0.083 | Cc1ccc(NC(=O)c2ccc(C)c(C(F)(F)F)c2)cc1OC1CCN(C(=O)c2cccnc2)CC1 | 5.47 | 
> 10 | 1.55 | CCC(=O)N1CCC(Oc2cc(NC(=O)c3cccc(C(F)(F)F)c3)ccc2C)CC1 | > 10 | 
> 10 | 0.49 | O=C(Nc1cccc(OC2CCN(C(=O)c3cccnc3)CC2)c1)c1cccc(C(F)(F)F)c1 | > 10 | 
9.92 | 0.34 | Cc1ccc(NC(=O)c2cc(C(C)(C)C)on2)cc1OC1CCN(C(=O)c2cccnc2)CC1 | > 10 | 
> 10 | 8.07 | O=C(Nc1cccc(OC2CCCN(C(=O)c3cccnc3)C2)c1)c1cccc(C(F)(F)F)c1 (configuration not stated) | 8.07 | 
> 10 | 9.97 | Cc1ccc(NC(=O)c2cccc(C(F)(F)F)c2)cc1OCCNC(=O)c1ccno1 | > 10 | 
3.66 | 0.16 | Cc1ccc(NC(=O)c2cc(Cl)cc(C(F)(F)F)c2)cc1OC1CCN(C(=O)c2cccnc2)CC1 | > 10 | 
5.24 | 0.1 | Cc1ccc(NC(=O)c2ccc(C)c(C(F)(F)F)c2)cc1OC1CCN(C(=O)c2cncs2)CC1 | > 10 | 
> 10 | > 10 | Cc1ccc(NC(=O)c2cccc(C(F)(F)F)n2)cc1OC1CCN(C(=O)c2ccno2)CC1 | > 10 | 
> 10 | 5.55 | Cc1ccc(NC(=O)c2cnc3ccccc3c2)cc1OC1CCN(C(=O)c2cccnc2)CC1 | > 10 | 
0.16 | 0.22 | Cc1ccc(NC(=O)c2cccc(C(F)(F)F)c2)cc1OC1CCN(C(=O)c2ccno2)CC1 | > 10 | 
> 10 | 1.48 | COc1cccc(C(=O)Nc2ccc(C)c(OC3CCN(C(=O)c4cccnc4)CC3)c2)c1 | > 10 | 
> 10 | > 10 | O=C(Nc1cccc(OC2CCCN(C(=O)c3ccno3)C2)c1)c1cccc(C(F)(F)F)c1 (configuration not stated) | > 10 | 
1 | 0.078 | CCN(CC)CCNC(=O)c1c(C)[nH]c(/C=C2\C(=O)Nc3ccc(F)cc32)c1C [SUNITINIB] | 2.78 | GI50 [4]: 1.2 µM; GI50 [5]: 0.041 µM; GI50 [6]: 0.001 µM; GI50 at 72 h [7]: 2.03 µM; GI50 [8]: 0.02 µM; GI50 [9]: 0.005 µM; GI50 [10]: 2.01 µM; GI50 [11]: 0.001 µM; GI50 [12]: 0.87 µM; GI50 [13]: 0.002 µM; GI50 [14]: 1.7 µM; GI50 [15]: 1.1 µM; GI50 [16]: 0.11 µM; GI50 [17]: 0.009 µM; GI50 [18]: 0.053 µM; GI50 at 72 h [19]: 2.48 µM; GI50 [20]: 1.38 µM
0.78 | 2.6 | Cc1ccc(NC(=O)Nc2ccc(Cl)c(C(F)(F)F)c2)cc1OC1CCN(C(=O)c2cccnc2)CC1 | 3.3 | 
8.36 | 0.62 | C=CC(=O)N1CCC(Oc2cc(NC(=O)c3cccc(C(F)(F)F)c3)ccc2C)CC1 | > 10 | 
> 10 | 4.8 | Cc1ccc(NC(=O)c2ccc3c(c2)OCO3)cc1OC1CCN(C(=O)c2cccnc2)CC1 | > 10 | 
2.94 | 0.11 | Cc1ccc(NC(=O)c2cccc(C(F)(F)F)c2)cc1OC1CCN(C(=O)c2cccnc2)CC1 | > 10 | 
> 10 | 0.33 | Cc1ccc(NC(=O)c2cccc(C(F)(F)F)c2)cc1OC1CCN(C(=O)c2ccccn2)CC1 | > 10 | 
> 10 | 7.94 | Cc1ccc(NC(=O)c2cccc(C(F)(F)F)c2)cc1OCCNC(=O)c1cccnc1 | > 10 | 
2.8 | 0.96 | O=C(Nc1ccc(Cl)c(OC2CCN(C(=O)c3cccnc3)CC2)c1)c1cccc(C(F)(F)F)c1 | > 10 | 
> 10 | > 10 | COc1ccc(NC(=O)c2cccc(C(F)(F)F)c2)cc1OC1CCN(C(=O)c2cccnc2)CC1 | > 10 | 
4.56 | 0.15 | Cc1ccc(NC(=O)c2cc(F)cc(C(F)(F)F)c2)cc1OC1CCN(C(=O)c2cccnc2)CC1 | > 10 | 
0.12 | 0.4 | Cc1ccc(NC(=O)c2ccc(CN3CCN(C)CC3)cc2)cc1Nc1nccc(-c2cccnc2)n1 [IMATINIB] | > 10 | GI50 [21]: 3 µM; GI50 [5]: 0.008 µM; GI50 [6]: > 10 µM; GI50 at 72 h [7]: > 10 µM; GI50 [22]: 1.29 µM; GI50 [8]: 2.49 µM; GI50 [9]: > 10 µM; GI50 [10]: > 10 µM; GI50 [11]: > 10 µM; GI50 [12]: > 10 µM; GI50 [14]: > 10 µM; GI50 [16]: 0.014 µM; GI50 [17]: 0.039 µM; GI50 [18]: 6.67 µM; GI50 at 72 h [19]: > 10 µM; GI50 [23]: 0.1 µM
